Data: ChEMBL document CHEMBL1147093, “Miltefosine affects lipid metabolism in Leishmania donovani promastigotes” (2007)
Calls of active or inactive are those of the source. The rule behind the calls is not given here.

What was measured:
[1] = tested on: Leishmania donovani; assay: Effect on total membrane fatty acid composition in Leishmania donovani LV9 promastigotes assessed by measuring 9-octadecenoate fatty acid at 10 uM; assay type: functional
Method in brief: (§1)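 Log-phase LV9 wild-type promastigotes were exposed to HePC for 48 h before harvest, in 1 liter of medium 199 at 26°C. Washed whole-cell pellets served as total membranes. Fatty acids were analysed by gas chromatography as methyl esters and expressed as % of total fatty acids (mean ± SD, n = 3).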

[2] = tested on: Leishmania donovani; assay: Effect on total membrane fatty acid composition in Leishmania donovani LV9 promastigotes assessed by measuring octadecanoate fatty acid at 10 uM; assay type: functional; method in brief: as §1
[3] = tested on: Leishmania donovani; assay: Effect on total membrane fatty acid composition in Leishmania donovani LV9 promastigotes assessed by measuring unsaturated fatty acids at 10 uM; assay type: functional; method in brief: as §1
[4] = tested on: Leishmania donovani; assay: Effect on total membrane fatty acid composition in Leishmania donovani LV9 promastigotes assessed as decrease in C16 fatty acid content at 10 uM; assay type: functional; set-up: scale not given: the % may be the effect or the level left; method in brief: as §1
[5] = tested on: Leishmania donovani; assay: Effect on total membrane sterol composition in Leishmania donovani LV9 promastigotes assessed by measuring cholesterol content at 10 uM; assay type: functional
Method in brief: (§2)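 LV9 promastigotes (wild type, 26°C, 1 liter shaken culture) were exposed to HePC for 48 h before harvest. Total membranes were extracted in dichloromethane-methanol 2:1 for 24 h at 4°C, then saponified with 30% KOH/methanol at 80°C for 2 h. Sterols were extracted into hexane, converted to TMS ethers with BSTFA (80°C, 1 h) and analysed by GC-MS with EI at 70 eV. Results are given as % total sterol, n = 3.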

[6] = tested on: Leishmania donovani; assay: Effect on total membrane sterol composition in Leishmania donovani LV9 promastigotes assessed by measuring 14-alpha-Methylcholesta-5,7,24-trien-3beta-ol content at 10 uM; assay type: functional; method in brief: as §2
[7] = tested on: Leishmania donovani; assay: Effect on total membrane sterol composition in Leishmania donovani LV9 promastigotes assessed by measuring ergosterol content at 10 uM; assay type: functional; method in brief: as §2
[8] = tested on: Leishmania donovani; assay: Effect on total membrane sterol composition in Leishmania donovani LV9 promastigotes assessed by measuring cholesta-5,7,24-trien-3beta-ol content at 10 uM; assay type: functional; method in brief: as §2
[9] = tested on: Leishmania donovani; assay: Effect on total membrane sterol composition in Leishmania donovani LV9 promastigotes assessed by measuring ergosta-5,7,22,24(24')-tetraen-3beta-ol content at 10 uM; assay type: functional; method in brief: as §2
[10] = tested on: Leishmania donovani; assay: Effect on total membrane sterol composition in Leishmania donovani LV9 promastigotes assessed by measuring ergosta-5,7,24(24')-trien-3beta-ol content at 10 uM; assay type: functional; method in brief: as §2
[11] = tested on: Leishmania donovani; assay: Effect on total membrane sterol composition in Leishmania donovani LV9 promastigotes assessed by measuring stigmasta-7,24(24')-dien-3beta-ol content at 10 uM; assay type: functional; method in brief: as §2
[12] = tested on: Leishmania donovani; assay: Effect on total membrane sterol composition in Leishmania donovani LV9 promastigotes assessed by measuring ergosta-7,22-dien-3beta-ol content at 10 uM; assay type: functional; method in brief: as §2
[13] = tested on: Leishmania donovani; assay: Effect on total membrane sterol composition in Leishmania donovani LV9 promastigotes assessed by measuring 14-alpha-Methylergosta-5,7,24(24')-trien-3beta-ol content at 10 uM; assay type: functional; method in brief: as §2
[14] = tested on: Leishmania donovani; assay: Effect on total membrane sterol composition in Leishmania donovani LV9 promastigotes assessed by measuring 4,4alpha-Dimethylcholesta-8,24-dien-3beta-ol content at 10 uM; assay type: functional; method in brief: as §2
[15] = tested on: Leishmania donovani; assay: Effect on total membrane sterol composition in Leishmania donovani LV9 promastigotes assessed by measuring 4-alpha,14alpha-Dimethylcholesta-8,24-dien-3beta-ol content at 10 uM; assay type: functional; method in brief: as §2
[16] = tested on: Leishmania donovani; assay: Effect on total membrane sterol composition in Leishmania donovani LV9 promastigotes assessed by measuring 14-alpha-Methylergosta-8,24(24')-dien-3beta-ol content at 10 uM; assay type: functional; method in brief: as §2
[17] = tested on: Leishmania donovani; assay: Effect on total membrane sterol composition in Leishmania donovani LV9 promastigotes assessed by measuring 4,4alpha-Dimethylergosta-8,24(24')-dien-3beta-ol content at 10 uM; assay type: functional; method in brief: as §2
[18] = tested on: Leishmania donovani; assay: Effect on total membrane sterol composition in Leishmania donovani LV9 promastigotes assessed by measuring 4-alpha,-14alpha-Dimethylergosta-8,24(24')-dien-3beta-ol content at 10 uM; assay type: functional; method in brief: as §2
[19] = tested on: Leishmania donovani; assay: Effect on total membrane sterol composition in Leishmania donovani LV9 promastigotes assessed by measuring 24-Methylenedihydrolanosterol content at 10 uM; assay type: functional; set-up: scale not given: the % may be the effect or the level left; method in brief: as §2
[20] = tested on: Leishmania donovani; assay: Growth inhibition of wild type Leishmania donovani LV9 at 10 uM after 48 hrs; assay type: functional; details: LV9, 48 h
Method in brief: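 Promastigotes were grown in medium 199 with 10% heat-inactivated FCS, HEPES, adenosine, hemin and gentamicin at 26°C in the dark. HePC was tested at 20, 10, 5, 2.5 and 1.25 μM. Cells were counted microscopically at 24, 48 and 72 h. n = 3.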

[21] = tested on: Leishmania donovani; assay: Effect on total membrane phospholipid composition in wild type Leishmania donovani LV9 assessed as decrease in phosphatidyl choline at 10 uM after 48 hrs; assay type: functional; set-up: scale not given: the % may be the effect or the level left
Method in brief: (§3)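 Wild-type LV9 promastigotes were cultured in 1 liter of supplemented medium 199 at 26°C with shaking. HePC (aqueous) was added 48 h before harvest at late log phase. After TBS washes, the whole-cell pellet was taken as total membranes. Lipids were extracted with chloroform/methanol and phospholipids profiled by HPLC on a PVA-sil column with evaporative light-scattering detection. n = 3.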

[22] = tested on: Leishmania donovani; assay: Effect on plasma membrane phospholipid composition in wild type Leishmania donovani LV9 assessed as decrease in phosphatidyl choline at 10 uM after 48 hrs; assay type: functional; set-up: scale not given: the % may be the effect or the level left
Method in brief: (§4)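 Wild-type LV9 promastigotes grown at 26°C with shaking, starting at 10^6/ml in 1 liter of medium 199 with 10% FCS. HePC in aqueous solution was added 48 h before harvest at late log phase. Cells were washed in TBS and lysed by freeze-thaw; a 2,100 × g pellet gave the plasma membrane-enriched fraction. Lipids were extracted with chloroform/methanol and phospholipids analysed by HPLC (PVA-sil column, light-scattering detection). n = 3.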

[23] = tested on: Leishmania donovani; assay: Effect on total membrane phospholipid composition in wild type Leishmania donovani LV9 assessed as increase in phosphatidyl ethanolamine at 10 uM after 48 hrs; assay type: functional; method in brief: as §3
[24] = tested on: Leishmania donovani; assay: Effect on plasma membrane phospholipid composition in wild type Leishmania donovani LV9 assessed as increase in phosphatidyl ethanolamine at 10 uM after 48 hrs; assay type: functional; method in brief: as §4
[25] = tested on: Leishmania donovani; assay: Effect on phospholipid composition in HePC-resistant Leishmania donovani at 1 uM; assay type: functional, organism-based
Method in brief: (§5)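 HePC-resistant L. donovani LV9 promastigotes were kept under 40 μM HePC in medium 199 with 10% inactivated FCS, HEPES, adenosine, hemin and gentamicin at 26°C in the dark, then exposed to added HePC. Cells were harvested in late log phase and washed in cold TBS. Lipids from total and plasma-membrane-enriched fractions were extracted with chloroform/methanol. Phospholipids were quantified by HPLC on a PVA-sil column with evaporative light scattering detection.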

[26] = tested on: Leishmania donovani; assay: Effect on phospholipid composition in HePC-resistant Leishmania donovani at 10 uM; assay type: functional, organism-based; method in brief: as §5
[27] = tested on: Leishmania donovani; assay: Effect on total membrane fatty acid composition in Leishmania donovani LV9 promastigotes assessed by measuring dodecanoate fatty acid at 10 uM; assay type: functional; method in brief: as §1
[28] = tested on: Leishmania donovani; assay: Effect on total membrane fatty acid composition in Leishmania donovani LV9 promastigotes assessed by measuring tetradecanoate fatty acid at 10 uM; assay type: functional; method in brief: as §1
[29] = tested on: Leishmania donovani; assay: Effect on total membrane fatty acid composition in Leishmania donovani LV9 promastigotes assessed by measuring 9-hexadecenoate fatty acid at 10 uM; assay type: functional; method in brief: as §1
[30] = tested on: Leishmania donovani; assay: Effect on total membrane fatty acid composition in Leishmania donovani LV9 promastigotes assessed by measuring hexadecanoate fatty acid at 10 uM; assay type: functional; method in brief: as §1
[31] = tested on: Leishmania donovani; assay: Effect on total membrane sterol composition in Leishmania donovani LV9 promastigotes assessed by measuring total C24 alkyl sterol content at 10 uM; assay type: functional; method in brief: as §2
[32] = tested on: Leishmania donovani; assay: Effect on total membrane sterol composition in Leishmania donovani LV9 promastigotes assessed as reduction in total C24 alkyl sterol content; assay type: functional; set-up: scale not given: the % may be the effect or the level left; method in brief: as §2
[33] = tested on: Leishmania donovani; assay: Effect on total membrane sterol composition in Leishmania donovani LV9 promastigotes assessed by measuring 14-alpha-Methylcholesta-8,24-dien-3beta-ol content at 10 uM; assay type: functional; method in brief: as §2
[34] = tested on: Leishmania donovani; assay: Effect on total membrane sterol composition in Leishmania donovani LV9 promastigotes assessed by measuring ergosta-7,24(24')-dien-3beta-ol content at 10 uM; assay type: functional; method in brief: as §2

**Q.** How did the Activity [1] turn out when `CCCCCCCCCCCCCCCCOP(=O)([O-])OCC[N+](C)(C)C` [MILTEFOSINE] was run?
**A.** 34.22%

**Q.** What about the Activity [2] of the same molecule?
**A.** 22.33%

**Q.** What about the Activity [3] of the same molecule?
**A.** 52%

**Q.** And the Activity [4]?
**A.** 41%

**Q.** What about the Activity [5] of the same molecule?
**A.** 61.2%

**Q.** And the Activity [6]?
**A.** 0.1%

**Q.** And the Activity [7]?
**A.** 26.3%

**Q.** And the Activity [8]?
**A.** 3.2%

**Q.** And the Activity [9]?
**A.** 1.6%

**Q.** What about the Activity [10] of the same molecule?
**A.** 5.1%

**Q.** And the Activity [11]?
**A.** 0.3%

**Q.** And the Activity [12]?
**A.** 0.2%

**Q.** What about the Activity [13] of the same molecule?
**A.** 0.3%

**Q.** What about the Activity [14] of the same molecule?
**A.** 0.2%

**Q.** And the Activity [15]?
**A.** 0.2%

**Q.** And the Activity [16]?
**A.** 0.3%

**Q.** What about the Activity [17] of the same molecule?
**A.** 0.7%

**Q.** What about the Activity [18] of the same molecule?
**A.** 0.2%

**Q.** And the Activity [19]?
**A.** 1.4%

**Q.** What about the inhibition at 10 µM [20] of the same molecule?
**A.** 66%

**Q.** What about the Activity [21] of the same molecule?
**A.** 42%

**Q.** What about the Activity [22] of the same molecule?
**A.** 47%

**Q.** What about the Activity [23] of the same molecule?
**A.** 19%

**Q.** And the Activity [24]?
**A.** 25%

**Q.** And the Activity [25]?
**A.** inactive

**Q.** And the Activity [26]?
**A.** inactive

**Q.** What about the Activity [27] of the same molecule?
**A.** 1.84%

**Q.** What about the Activity [28] of the same molecule?
**A.** 3.85%

**Q.** And the Activity [29]?
**A.** 1.56%

**Q.** And the Activity [30]?
**A.** 4.8%

**Q.** What about the Activity [31] of the same molecule?
**A.** 36.6%

**Q.** What about the Activity [32] of the same molecule?
**A.** 43%

**Q.** What about the Activity [33] of the same molecule?
**A.** 0.2%

**Q.** And the Activity [34]?
**A.** 0.4%
